Hits are enriched below; roughly 3.7% of the tested compounds scored in any of these assays.
Kir21 block: blocks the mouse Kir2.1 inward-rectifier potassium channel. P35561. HEK293-Kir2.1, FluxOR thallium flux fluorescence; active compounds read low. B-score at 10 µM. 310,000 compounds, 0.85% hits. AID 1672;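 active = fluorescence ratio B-score at or below minus 3 SD of library scores, with starting-brightness B-score within 2 SD, cut at about -4.2 in these data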;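 also: channel flux triggered by added potassium and thallium sulfate stimulus; B-score of peak minus minimum fluorescence over baseline after thallium stimulus; more negative B-score means stronger Kir2.1 block with less thallium influx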
KCNQ1 block: blocks the human KCNQ1 potassium channel; CHO-K1 KCNQ1, FluxOR thallium flux fluorescence; active compounds read high; B-score at 10 µM; 310,000 compounds, 1.3% hits; AID 2642;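 active = compounds whose thallium flux B-score, printed positive for inhibition, exceeds three library SD while starting fluorescence stays within three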;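 also: channel opened by potassium depolarization with thallium stimulus after 20 min compound exposure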
KCNK9 inh: blocks the human KCNK9 two-pore domain potassium channel; HEK293 KCNK9, FluxOR thallium flux fluorescence; active compounds read low; 310,000 compounds, 1.2% hits; Q9NPC2; B-score at 10 µM;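 active = ratio B-score over 3 SD below the library mean, with starting fluorescence within 5 SD of its mean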;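 also: negative B-score means less thallium flux so channel inhibition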
hERG protect: hERG (human) protection from proarrhythmic block | CHO-hERG, FluxOR thallium flux, dofetilide IC70 present | activation (rescue from dofetilide block), less the hit threshold, % at 10 µM | 310,000 compounds, 0.51% hits;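 active = activation above the mean of controls blocked by dofetilide plus 5 SD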;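 also: thallium influx through hERG after potassium depolarization seen as dye fluorescence rise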
KCNQ1 act: potentiators or activators of human KCNQ1 potassium channel | P51787 | CHO-K1 KCNQ1, thallium flux FluxOR fluorescence; active compounds read high | B-score at 10 µM | 310,000 compounds, 0.35% hits;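 active = fluorescence ratio B-score, a plate-corrected score, at least three library SD, with initial intensity B-score within 5 SD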
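assay system = KCNQ1-transfected CHO-K1 cells | medium = assay buffer with matched DMSO | probe or stimulus = depolarizing K+/Tl+ stimulus, K2SO4 and Tl2SO4 each 12.5 mM in 5x stock | dosing = single dose | incubation = dye 90 min, compound 20 min, room temperature | detection = kinetic FluxOR fluorescence, 10 s baseline plus 110 s post-stimulus | evaluation = ratio B score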
KCNK3 block: human KCNK3 channel inhibition, primary screen. 340,000 compounds, 0.84% hits. CHO-KCNK3 thallium flux, FluxOR fluorescence; active compounds read low. B-score at 10 µM. AID 602410. O14649;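 active = B-score under library mean minus 4 SD, starting fluorescence ratio at most library mean plus 5 SD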;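 also: more negative B-score means stronger inhibition of thallium flux through KCNK3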
Target sequence (O14649 whole entry, looked up): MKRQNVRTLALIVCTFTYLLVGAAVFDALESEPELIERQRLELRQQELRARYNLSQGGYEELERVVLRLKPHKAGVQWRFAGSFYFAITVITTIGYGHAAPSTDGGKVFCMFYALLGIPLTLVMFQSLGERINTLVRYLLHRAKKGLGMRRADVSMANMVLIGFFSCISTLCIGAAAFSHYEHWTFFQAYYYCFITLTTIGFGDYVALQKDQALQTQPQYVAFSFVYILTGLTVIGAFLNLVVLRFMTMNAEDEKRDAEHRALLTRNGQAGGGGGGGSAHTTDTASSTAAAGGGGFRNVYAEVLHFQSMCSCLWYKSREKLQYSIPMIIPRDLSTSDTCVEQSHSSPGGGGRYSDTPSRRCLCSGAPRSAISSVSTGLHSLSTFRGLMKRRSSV
KCNK9 block conf: human KCNK9 inhibitor confirmation | AID 492992 | 4,900 compounds, 43% hits | HEK293 KCNK9 cells, FluxOR thallium flux fluorescence | shares compounds with KCNK9 inh | inhibition, % at 10 µM;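 active = thallium signal inhibited by more than 5 SD of the compound-free buffer control wells, on both duplicate plates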;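 also: 0% = assay buffer control wells without compound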
Kir2-1 spec: mouse Kir2.1 off-target activity of KCNK9 modulators; shares compounds with KCNK9 inh; Kir2.1 cells, FluxOR thallium flux fluorescence; inhibition, % at 10 µM; 4,900 compounds, 4% hits; AID 492993;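 active = thallium signal drop more than 5 SD beyond the mean of the no-compound control wells, seen in both duplicate plates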;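 also: signal is fluorescence rise after thallium addition divided by baseline fluorescence; plate controls were assay buffer only for no effect and full block by chlorpromazine control for full effect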
KCNK9 uninduced: second counter-screen for KCNK9 modulators: effect in non-induced cells; inhibition, % at 10 µM; shares compounds with KCNK9 inh; 4,900 compounds, 40% hits; AID 492997; non-induced KCNK9-HEK293, FluxOR thallium flux;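 active = thallium signal drop beyond 5 SD of the untreated control mean, on both duplicate plates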;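 also: plate controls were buffer only IC0 wells for no effect and SID17386958 at its maximal inhibitory level for full effect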
The depositor's hits bear a star; i = inactive; . = no result shown.

SMILES	Kir21 block	KCNQ1 block	KCNK9 inh	hERG protect	KCNQ1 act	KCNK3 block	KCNK9 block conf	Kir2-1 spec	KCNK9 uninduced
O=C(Cc1ccccc1)Nc1ccnn1C1CCN(Cc2nccs2)CC1	0.27	i	i	-3.9	i	i	.	.	.
Nc1c(C(=O)c2ccccc2)sc(Nc2ccccc2)c1S(=O)(=O)c1ccccc1	-0.05	i	i	-15.1	i	i	i	i	i
S=C(c1ccc(-c2cc(Cl)ccc2Cl)o1)N1CCCCC1	-1.13	i	-11.8*	-7.5	i	i	46.5%*	i	41.5%*
COc1ccc(N2C(=O)/C(=C\c3ccco3)N=C2SCC(=O)NC(C)(C)C)cc1Cl	0.05	i	-9.11*	-6.0	i	i	44.0%*	i	33.0%*
COc1ccc(OC)c(NC(=S)N(CCc2c(C)[nH]c3ccc(C)cc23)Cc2cccs2)c1	1.48	i	-9.36*	-18.7	i	i	34.0%*	i	30.5%*
Cc1ccc(Sc2c(C#N)c(-c3ccccc3)nn2C)cc1	0.07	6*	-9.84*	-14.9	i	i	56.5%*	i	39.5%*
CCOC(=O)C1CCCN(Cc2cc(=O)oc3cc(C)c(C(C)C)cc23)C1 (stereo not drawn)	-1.8	i	-9.25*	-11.3	i	i	52.5%*	i	42.5%*
Cc1ccc(Cn2c(C3CCCN3c3nc(C)cs3)nc3cc(C(F)(F)F)ccc32)cc1 (stereo not drawn)	1.05	i	-14.9*	-15.4	i	i	74.0%*	i	56.0%*
CCOC(=O)C1CCCN(c2nc3ccccc3nc2NS(=O)(=O)c2ccc(C)cc2)C1 (stereo not drawn)	.	.	.	.	.	i	.	.	.
COCCCn1c(=O)c2ccccc2n(Cc2cc(C(=O)OC)ccc2OC)c1=O	-0.95	i	i	-7.4	i	i	.	.	.
c1cncc(CNc2ncn[nH]2)c1	1.08	i	i	-5.7	i	i	.	.	.
CCOC(=O)CC(NC(=O)c1cccc2c1C(=O)N(Cc1cccnc1)C2)c1ccc(OC(C)C)cc1 (stereo not drawn)	-1.77	i	i	-10.6	i	i	i	i	i
CC(C)CCNC(=O)[C@H](Cc1ccccc1)N1Cc2ccccc2C1=O	-0.5	i	i	-9.5	i	i	.	.	.
CC1Cc2ccccc2N1CC(=O)NCc1ccc2c(c1)OCO2 (stereo not drawn)	-1.06	i	i	-6.6	i	i	.	.	.
O=C(CN1C(=O)S/C(=C\C=C\c2ccccc2)C1=O)Nc1cccc(O)c1	0.22	i	i	-6.5	i	i	.	.	.
COc1ccc(N2Cc3cccc(C(=O)NC(C)CCc4ccco4)c3C2=O)cc1 (stereo not drawn)	0.02	i	-15.8*	-14.1	i	-9.92*	57.0%*	i	33.5%*
O=C(OCC(=O)N(Cc1ccccc1)Cc1ccccc1)c1ccccc1O	.	.	.	.	.	i	.	.	.
O=C(CC12CC3CC(CC(C3)C1)C2)NCC(=O)OCc1cc(=O)oc2ccc3ccccc3c12	0.45	i	-15.3*	-6.6	i	i	62.5%*	i	i
COc1ccccc1NC(=S)NC(=O)c1c(-c2ccccc2Cl)noc1C	-0.18	i	i	-7.2	i	i	i	i	i
COc1ccc(C)cc1Cn1nnc2ccccc21	-0.32	i	i	-2.9	i	i	.	.	.
CC(=O)NCCC(=O)Nc1cc(S(=O)(=O)N2CCOCC2)ccc1Oc1ccccc1	0.14	i	i	-5.7	i	i	.	.	.
COc1cccc(OCC(=O)N(C)Cc2nc(-c3cccc(C)c3)no2)c1	-0.16	i	i	-4.2	i	i	i	i	i
Oc1ccccc1CN(Cc1ccco1)CC(O)COCc1ccc(Cl)cc1 (stereo not drawn)	-0.85	i	i	-8.2	i	i	.	.	.
